Results gathered from unrelated publications.
Compare with care: the assays were run in different laboratories.
sapA: sapA (Haemophilus influenzae, UniProt Q4QL73)
USP28: Ubiquitin carboxyl-terminal hydrolase 28 (USP28, Homo sapiens, UniProt Q96RU2)

With C[C@@H](O)[C@H](NC(=O)CNC(=O)[C@H](Cc1ccc(O)cc1)NC(=O)[C@H](CCCNC(=N)N)NC(=O)[C@@H](N)CO)C(=O)O the Kd was 31 nM (sapA; binding).
For CCC(C(=O)Nc1cc(NC2CCNC2)ccc1C)n1cc(Br)cc2nc(SCc3ccc(F)cc3)nc1-2 (stereo not drawn), the IC50 was over 100000 nM (USP28; enzyme activity, inhibitor).
COC(=O)c1cc(N(C)C(=O)c2ccn3ncc(-c4ccc(C(=O)O)cc4)c3c2)ccc1Cl gave an IC50 of over 30000 nM (Hepatocyte growth factor receptor (MET, Homo sapiens, UniProt P08581); enzyme activity, inhibitor).
For NCCCC[C@H](NC(=O)[C@@H]1CCCN1)C(=O)N[C@@H](CO)C(=O)N[C@@H](CCC(=O)O)C(=O)N[C@@H](CCC(N)=O)C(=O)O, the Kd was 28 nM (sapA; binding).
For CC[C@H](C)[C@H](NC(C)=O)C(=O)N[C@@H](CCC(=O)O)C(=O)N[C@H](C(=O)N[C@H](C=O)CC(=O)O)[C@@H](C)O, the IC50 was 11 nM (Caspase-1 (CASP1, Homo sapiens, UniProt P29466); enzyme activity, inhibitor).
CCC(C(=O)Nc1cc(NC2COC2)ccc1C)n1cc(Br)cc2nc(SCc3ccc(F)cc3)nc1-2 (stereo not drawn) has an IC50 of over 100000 nM (USP28; enzyme activity, inhibitor).
For C[C@@H](O)[C@H](NC(=O)CNC(=O)[C@H](Cc1ccc(O)cc1)NC(=O)[C@H](CO)NC(=O)[C@@H](N)CCCNC(=N)N)C(=O)O, the Kd was 139 nM (sapA; binding).
With CNC(=O)c1ccc(-c2cnn3ccc(C(=O)N(C)c4ccc(Cl)c(C(=O)OC)c4)cc23)cc1 the IC50 was over 30000 nM (TGF-beta receptor type-1 (TGFBR1, Homo sapiens, UniProt P36897); enzyme activity, inhibitor).
With CCC(C(=O)Nc1cc(NC2CCNCC2)ccc1C)n1cc(Cl)cc2nc(SCc3ccc(F)cc3)nc1-2 (stereo not drawn) the IC50 was over 100000 nM (Ubiquitin carboxyl-terminal hydrolase 7 (USP7, Homo sapiens, UniProt Q93009); enzyme activity, inhibitor).
